Test results from ChEMBL document CHEMBL4152257, “Discovery of novel β-carboline/acylhydrazone hybrids as potent antitumor agents and overcome drug resistance” (Eur J Med Chem, 2018).
The source made the active and inactive calls. The rule behind the calls is not given here.

Legend:
[1] = Resistance index, ratio of IC50 for human MCF7/ADR cells to IC50 for human MCF7 cells; type: functional
NCI/ADR-RES [2] = experiment: Induction of apoptosis in human MCF7/ADR cells assessed as early apoptotic cells at 10 uM after 48 hrs by annexin V-FITC/PI dual staining based flow cytometry (reference value: 2.72%); type: functional
NCI/ADR-RES [3] = experiment: Induction of apoptosis in human MCF7/ADR cells assessed as viable cells at 100 uM after 48 hrs by annexin V-FITC/PI dual staining based flow cytometry (reference value: 89.8%); type: functional; details: read-out: Activity
MCF7 [4] = experiment: Antiproliferative activity against human MCF7 cells at 1 uM after 48 to 72 hrs by MTT assay relative to control; type: functional
Outline: (§1)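 Single-concentration screen in the MTT proliferation assay: log-phase cells seeded and allowed to adhere, exposed to compound at 1 µM for 48 h or 72 h, MTT added for 2-3 h, formazan dissolved in DMSO; percent inhibition versus control.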

NCI/ADR-RES [5] = experiment: Induction of apoptosis in human MCF7/ADR cells assessed as late apoptotic cells at 3 uM after 48 hrs by annexin V-FITC/PI dual staining based flow cytometry (reference value: 5.02%); type: functional
NCI/ADR-RES [6] = experiment: Induction of apoptosis in human MCF7/ADR cells assessed as necrotic cells at 100 uM after 48 hrs by annexin V-FITC/PI dual staining based flow cytometry (reference value: 2.43%); type: functional
MCF7 [7] = experiment: Cell cycle arrest in human MCF7 cells assessed as accumulation at G0/G1 phase at 30 uM after 18 hrs by propidium iodide staining based flow cytometry (reference value: 45.22%); type: functional
MCF7 [8] = experiment: Induction of apoptosis in human MCF7 cells assessed as necrotic cells at 10 uM after 48 hrs by annexin V-FITC/PI dual staining based flow cytometry (reference value: 0.16%); type: functional
[9] = Selectivity ratio of IC50 for HUVEC to IC50 for human A549/TR cells; type: toxicity; details: HUVEC versus A549/TR cells
A549/TR = experiment: Antiproliferative activity against human A549/TR cells after 48 to 72 hrs by MTT assay; type: functional, cell-based
Outline: (§2)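 Cells in log phase seeded and allowed to adhere, then exposed to graded compound concentrations for 48 h or 72 h; MTT added for a further 2-3 h, formazan dissolved in DMSO. IC50 taken from dose-response curves; mean ± SD of at least three independent experiments.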

[10] = Resistance index, ratio of IC50 for human A2780T cells to IC50 for human A2780S cells; type: functional
NCI/ADR-RES [11] = experiment: Induction of apoptosis in human MCF7/ADR cells assessed as late apoptotic cells at 100 uM after 48 hrs by annexin V-FITC/PI dual staining based flow cytometry (reference value: 5.02%); type: functional
MCF7 [12] = experiment: Cell cycle arrest in human MCF7 cells assessed as accumulation at sub-G1 phase after 18 hrs by propidium iodide staining based flow cytometry; type: functional
MCF7 [13] = experiment: Induction of apoptosis in human MCF7 cells assessed as early apoptotic cells at 100 uM after 48 hrs by annexin V-FITC/PI dual staining based flow cytometry (reference value: 11%); type: functional
MCF7 [14] = experiment: Cell cycle arrest in human MCF7 cells assessed as accumulation at G2/M phase at 3 uM after 18 hrs by propidium iodide staining based flow cytometry (reference value: 9.98%); type: functional
NCI/ADR-RES [15] = experiment: Induction of apoptosis in human MCF7/ADR cells assessed as necrotic cells at 3 uM after 48 hrs by annexin V-FITC/PI dual staining based flow cytometry (reference value: 2.43%); type: functional
NCI/ADR-RES [16] = experiment: Induction of apoptosis in human MCF7/ADR cells assessed as early apoptotic cells at 100 uM after 48 hrs by annexin V-FITC/PI dual staining based flow cytometry (reference value: 2.72%); type: functional
A2780S = experiment: Antiproliferative activity against human A2780S cells after 48 to 72 hrs by MTT assay; type: functional, cell-based; outline: as §2
NCI/ADR-RES [17] = experiment: Induction of apoptosis in human MCF7/ADR cells assessed as late apoptotic cells at 10 uM after 48 hrs by annexin V-FITC/PI dual staining based flow cytometry (reference value: 5.02%); type: functional
MCF7 [18] = experiment: Induction of apoptosis in human MCF7 cells assessed as necrotic cells at 100 uM after 48 hrs by annexin V-FITC/PI dual staining based flow cytometry (reference value: 0.16%); type: functional
HUVEC = experiment: Antiproliferative activity against HUVEC after 48 to 72 hrs by MTT assay; type: cell-based; details: Homo sapiens; outline: as §2
MCF7 [19] = experiment: Cell cycle arrest in human MCF7 cells assessed as accumulation at S phase at 10 uM after 18 hrs by propidium iodide staining based flow cytometry (reference value: 44.80%); type: functional
NCI/ADR-RES [20] = experiment: Induction of apoptosis in human MCF7/ADR cells assessed as necrotic cells at 30 uM after 48 hrs by annexin V-FITC/PI dual staining based flow cytometry (reference value: 2.43%); type: functional
MCF7 [21] = experiment: Induction of apoptosis in human MCF7 cells assessed as viable cells at 100 uM after 48 hrs by annexin V-FITC/PI dual staining based flow cytometry (reference value: 77.8%); type: functional; details: MCF7, 48 h, read-out: Activity
MCF7 [22] = experiment: Cell cycle arrest in human MCF7 cells assessed as accumulation at S phase at 3 uM after 18 hrs by propidium iodide staining based flow cytometry (reference value: 44.80%); type: functional
NCI-H460 [23] = experiment: Antiproliferative activity against human H460 cells at 1 uM after 48 to 72 hrs by MTT assay relative to control; type: functional; outline: as §1
NCI-H460 [24] = experiment: Antiproliferative activity against human H460 cells after 48 to 72 hrs by MTT assay; type: functional, cell-based; outline: as §2
Mus musculus = experiment: Toxicity in athymic nude Balb/C mouse xenografted with human H460 cells assessed as body weight loss at 100 mg/kg, po administered 3 times per week measured every 2 days; type: organism-based; details: in vivo, 48 h
Outline: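 Nude mice, 5-to-6-week-old females, given 5 × 10^6 H460 cells sc in right flank in HBSS; at 100 mm3 tumour volume randomized, 6 per group. Vehicle; oral 100 mg/kg three times weekly; or ip 30 mg/kg once weekly. Toxicity signs and mortality observed daily; body weight measured every 2 days.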

[25] = Selectivity ratio of IC50 for HUVEC to IC50 for human A2780T cells; type: toxicity; details: HUVEC versus A2780T cells
MCF7 [26] = experiment: Cell cycle arrest in human MCF7 cells assessed as accumulation at G0/G1 phase at 3 uM after 18 hrs by propidium iodide staining based flow cytometry (reference value: 45.22%); type: functional
MCF7 [27] = experiment: Cell cycle arrest in human MCF7 cells assessed as accumulation at G0/G1 phase at 100 uM after 18 hrs by propidium iodide staining based flow cytometry (reference value: 45.22%); type: functional
A549 = experiment: Antiproliferative activity against human A549 cells after 48 to 72 hrs by MTT assay; type: functional, cell-based; outline: as §2
MCF7 [28] = experiment: Induction of apoptosis in human MCF7 cells assessed as late apoptotic cells at 100 uM after 48 hrs by annexin V-FITC/PI dual staining based flow cytometry (reference value: 11.1%); type: functional
NCI/ADR-RES [29] = experiment: Induction of apoptosis in human MCF7/ADR cells assessed as early apoptotic cells at 30 uM after 48 hrs by annexin V-FITC/PI dual staining based flow cytometry (reference value: 2.72%); type: functional

For `N#Cc1ccc(COc2cccc(/C=N/NC(=O)c3cc4c(cn3)[nH]c3ccccc34)c2)cc1`, the “Ratio IC50” value [1] was 1.06, the Activity (NCI/ADR-RES [2]) was 4.38% and the viability at 100 µM (NCI/ADR-RES [3]) was 53.5%. It also gave an inhibition at 1 µM (MCF7 [4]) of 59.6%, an Activity (NCI/ADR-RES [5]) of 7.2% and an Activity (NCI/ADR-RES [6]) of 9.14%. It also gave an Activity (MCF7 [7]) of 38.62%, an Activity (MCF7 [8]) of 0.3% and a selectivity ratio [9] of 28.3. The IC50 (A549/TR) was 3.13 µM, the “Ratio IC50” value [10] was 1.32 and the Activity (NCI/ADR-RES [11]) was 30.2%. For the same compound, the Activity (MCF7 [12]) was “Active”, the Activity (MCF7 [13]) was 13% and the Activity (MCF7 [14]) was 9.31%. It also gave an Activity (NCI/ADR-RES [15]) of 6.04%, an Activity (NCI/ADR-RES [16]) of 7.11% and an IC50 (A2780S) of 3.02 µM. The Activity (NCI/ADR-RES [17]) was 19.1%, the Activity (MCF7 [18]) was 0.76% and the IC50 (HUVEC) was 88.6 µM. The Activity (MCF7 [19]) was 56.38%, the Activity (NCI/ADR-RES [20]) was 8.52% and the viability at 100 µM (MCF7 [21]) was 47.2%. It also gave an Activity (MCF7 [22]) of 56.12%, an inhibition at 1 µM (NCI-H460 [23]) of 51% and an IC50 (NCI-H460 [24]) of 1.64 to 1.73 µM. For the same compound, the Activity (Mus musculus) was < 5%, the selectivity ratio [25] was 22.2 and the Activity (MCF7 [26]) was 34.57%. It also gave an Activity (MCF7 [27]) of 41.83%, an IC50 (A549) of 1.37 µM and an Activity (MCF7 [28]) of 38.9%. For the same compound, the Activity (NCI/ADR-RES [29]) was 4.85%.
